Screening results deposited in PubChem by Broad Institute.
Most compounds without a hit are left out; they make up all but 2.6% or so of the library.
rRNA inh HTS – selective bacterial rRNA inhibition in E. coli. AID 720706. E. coli WT GFP vs humanized-ribosome RFP mutants, fluorescence, 24 h; stronger effect = lower value; DMSO median 0, no signal -100. actives 1.6% (n = 350,000). GFP signal change (wild-type ribosome), % (no concentration beside the values);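 active = significant combined selectivity score with lowered wild-type GFP, culture density cut under 30%, mutant RFP and density less affected; inactive = any of these conditions unmet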
E-selectin induc – E-selectin induction on HUVECs; P16581; HUVEC E-selectin immunofluorescence imaging; normalized: neutral wells 0, TNF-alpha wells 100; activation, % at 7.58 µM; actives 0.37% (n = 260,000); AID 686992;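 active = mean E-selectin-positive cell signal at least 10% of the positive control, reached in at least 60% of replicates, without over 20% cell loss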
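Assay system: HUVEC, human umbilical vein endothelial cells / Amount: 3,000 HUVEC/well / Controls: TNF-alpha positive control, DMSO neutral control / Compound dosing: single concentration / Medium: EGM-2 over gelatin coat / Evaluation: percent E-selectin-positive cells / Signal: immunofluorescence imaging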
RAD54 branch – blocks human RAD54 Holliday junction branch migration. Q92698. FAM/BHQ fluorescence. inhibition, % at 10.4 µM. actives 0.14% (n = 360,000);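 active = mean normalized replicate activity at least 40 and at least half of replicates scoring 40 or more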;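 also: 0% = median of neutral control wells and 100% = median of positive control wells; inhibitors cause a drop in the FAM fluorescence signal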
GSIS activator – primary screen for activators of insulin secretion dependent on glucose, INS-1E cells, GLuc reporter luminescence; INS-1E GLuc reporter insulin secretion, 2-3 h; actives 0.61% (n = 370,000); activation, % at 16.6 µM;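 active = lowest replicate activation of at least 40%, so every replicate reaches that level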;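 also: 0% = median of neutral control wells and 100% = median of IBMX positive control wells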
AF4-AF9 inh – MLL-AF4/AF9 protein interaction inhibition; P42568; AlphaScreen, biotin-AF4 peptide binding to FLAG-AF9; inhibition, % at 10 µM; actives 0.47% (n = 350,000);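 active = every replicate reaching a set inhibition limit, whatever the replicate mean, cut at about 25% in these data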;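 also: 0% = plate neutral control median and 100% = total signal loss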
RAD52 anneal inh – inhibitors of human RAD52 DNA annealing; actives 0.46% (n = 360,000); AID 651710; inhibition, % at 18.7 µM; recombinant RAD52 DNA annealing, FRET fluorescence; P43351;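 active = every replicate showing at least 50% inhibition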
Target sequence (P43351 whole entry, looked up): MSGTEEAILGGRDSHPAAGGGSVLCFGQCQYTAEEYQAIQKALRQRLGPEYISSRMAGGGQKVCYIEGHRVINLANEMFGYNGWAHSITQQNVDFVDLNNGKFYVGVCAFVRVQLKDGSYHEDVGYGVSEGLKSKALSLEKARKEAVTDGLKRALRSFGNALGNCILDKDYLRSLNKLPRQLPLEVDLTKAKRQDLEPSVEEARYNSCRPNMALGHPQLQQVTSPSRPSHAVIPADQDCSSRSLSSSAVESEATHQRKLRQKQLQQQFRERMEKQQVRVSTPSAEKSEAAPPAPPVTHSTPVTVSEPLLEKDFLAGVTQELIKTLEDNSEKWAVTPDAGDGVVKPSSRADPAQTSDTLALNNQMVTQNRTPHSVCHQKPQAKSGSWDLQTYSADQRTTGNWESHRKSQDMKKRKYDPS
Active calls of the source: *; . = no result shown; ! = repeats disagree.

SMILES	rRNA inh HTS	E-selectin induc	RAD54 branch	GSIS activator	AF4-AF9 inh	RAD52 anneal inh
COc1cc2c(cc1OC)-c1cc(NC3CCCCCCC3)nc(=O)n1CC2	.	.	39	.	.	.
CNC[C@H]1Oc2c(NS(=O)(=O)c3cn(C)cn3)cccc2C(=O)N([C@H](C)CO)C[C@H]1C	2	0	-2	12	-3	-9
Cc1noc(C)c1NC(=O)Nc1ccc2c(c1)CC(=O)N([C@H](C)CO)C[C@@H](C)[C@@H](CN(C)C(=O)Nc1ccc(F)cc1)O2	6	1	12	5	2	-2
COc1cccc(Nc2nc(N)c([N+](=O)[O-])c(NCc3ccccc3)n2)c1	-34*	.	-4	0	.	-10
C[C@H](O)C#Cc1cnc2c(c1)C(=O)N([C@@H](C)CO)C[C@H](C)[C@@H](CN(C)C(=O)Cc1ccncc1)O2	1	0	1	11	-2	-27
O=C(/C=C/Nc1ccc(Nc2ccccc2)cc1)c1cccs1	-23*	0	.	-3	8	-13
CN1OC[C@@H]2CN(Cc3ccccc3)[C@H](c3ccc(-n4ccnc4)cc3)C[C@@H]21	-32*	-7	-2	-1	7	-1
CCN1CCN(c2ccc(S(=O)(=O)N3CCCCC3)cc2NC(=O)/C=C/c2ccc(F)cc2)CC1	-2	.	-8	-20	16	5
O=S(=O)(Nc1nccs1)c1ccc(NCc2cc(Br)cc(Br)c2O)cc1	-47*	.	-14	37	-6	-18
NNC(=O)c1c[nH]c2ccc(OCc3ccccc3)cc12	-27*	.	.	2	-1	-24
CCNC(=S)N1CCc2cc(OC)c(OC)cc2C1COc1ccc(F)cc1 (centres undefined)	-31*	4	5	-16	2	-10
C[C@H]1CN([C@@H](C)CO)C(=O)c2cc(NS(=O)(=O)c3ccccc3)ccc2O[C@@H]1CN(C)S(=O)(=O)c1cccs1	-2	0	2	5	0	-3
C[C@@H]1CN([C@H](C)CO)S(=O)(=O)c2ccc(C#Cc3ccccc3)cc2O[C@H]1CN(C)C(=O)CN(C)C	-3	0	4	21	12	33
CCOC(=O)c1cnc2cc(F)c(F)cc2c1N1CCOCC1	-1	0	-6	13	-3	5
CCCCc1c(-c2cccc(OC)c2)ncn1CCc1ccccc1OC	-46	0	.	80*	5	39
O=Cc1cn(CCOc2ccccc2F)c2ccccc12	-42*	.	-1	.	-3	-12
COc1ccc(S(=O)(=O)N(C)C[C@@H]2Oc3ccc(NC(=O)Cc4ccccc4)cc3C(=O)N([C@H](C)CO)C[C@H]2C)cc1	-4	0	5	-15	-1	-19
O=S(=O)(c1ccccc1F)N1CCC(Oc2ccc(-n3cnnn3)cc2)CC1	-28*	.	12	9	1	-9
Cc1noc(C)c1NC(=O)Nc1ccc2c(c1)C(=O)N([C@H](C)CO)C[C@@H](C)[C@H](CN(C)C(=O)Nc1c(C)noc1C)OCCCC[C@@H](C)O2	2	0	-13	14	1	0
COc1ccc(C)cc1NC(=O)c1nn(C)c(C(=O)Nc2cc(C)ccc2OC)c1[N+](=O)[O-]	14	.	0	10	-15	-3
O=C(C(=NNc1ccccc1)c1ccccc1)c1ccccc1	-9	0	2	.	-2	-8
Cc1nnc(SCC(=O)N(C)CC(=O)Nc2ccccc2Cl)s1	16	4	17	-2	-1	-9
Cc1ccc(S(=O)(=O)N2[C@@H]3CNC[C@H]2C3c2ccc(-c3ccc(C#N)cc3)cc2)cc1 (some centres undefined)	-21	0	.	3	-3	55*
O=C(COC(=O)COc1ccc(Cl)cc1Br)NCCC1=CCCCC1	2	29*	9	-4	-2	-6
O=C(CC(=O)c1cccs1)c1ccncc1	-22*	0	-4	23	7	-15
SMILES	rRNA inh HTS	E-selectin induc	RAD54 branch	GSIS activator	AF4-AF9 inh	RAD52 anneal inh
CCOC(=O)c1[nH]c2ccccc2c1NC(=O)c1ccc(Br)o1	-19*	.	-12	16	6	-5
C[C@@H]1CN([C@@H](C)CO)C(=O)c2cc(NS(=O)(=O)c3cccs3)ccc2O[C@H]1CN(C)S(=O)(=O)c1ccc(F)cc1	-3	0	2	8	-1	-23
Cc1cccc(NC(=S)N/N=C/c2cccc(O)c2)c1C	-24*	0	-11	-16	1	3
C[C@@H]1CCCCO[C@H](CN(C)S(C)(=O)=O)[C@H](C)CN([C@@H](C)CO)C(=O)c2cc(NC(=O)Nc3ccc(C(F)(F)F)cc3)ccc2O1	0	.	.	-3	.	.
C[C@@H](NC(=O)C[C@H]1C[C@H]2c3cc(NC(=O)NC4CCCC4)ccc3O[C@H]2[C@H](CO)O1)c1ccccc1	1	0	-8	5	-2	1
CC(C)C[C@H](N)c1cn([C@@H](Cc2cc3ccccc3[nH]2)C(=O)N2CCNCC2)nn1	.	0	11	6	.	.
CCn1c(=S)sc2c(=O)n(CC(=O)Nc3ccccc3)c(C)nc21	3	0	4	-10	3	-7
COCC(=O)N1CC2(C1)[C@H](c1ccc(C3=CCCC3)cc1)[C@@H](CO)N2C(=O)COC	1	0	.	36	-2	-31
O=C(Nc1ccccc1)OC1CCCCc2cccnc21 (centres undefined)	-20	.	-2	-17	-3	-10
C[C@H](CO)N1C[C@H](C)[C@H](CN(C)Cc2ccccc2)Oc2ccc(NC(=O)Cc3cn(C)c4ccccc34)cc2CC1=O	5	0	-3	-13	4	10
CCCN(Cc1nnc(-c2ccccc2Cl)o1)C(=O)c1cc2ccccc2o1	-36	2	11	63*	-2	-28
COc1ccc(N2CCN(Cc3nc4c(c(=O)n(C)c(=O)n4C)n3Cc3cccc(C)c3)CC2)cc1	-5	.	-10	-18	33*	-3
NC(=S)NN=C1CCC(C2CCCCC2)CC1 (centres undefined)	-45*	0	0	18	10	4
Cc1nc(N2CCN(c3ccccn3)CC2)c2c(C)c(C(=O)Nc3ccc(F)cc3Cl)sc2n1	0	43*	3	1	-11	-11
CCOc1ncccc1C(=O)NCc1cccc(OC)c1	.	.	-11	88*	.	.
CCn1c(CCC(=O)O)nc2cc(S(=O)(=O)N3CCOCC3)ccc21	8	117*	2	.	-1	-14
O=C(Nc1ccc(OCC(=O)N2CCC(Cc3ccccc3)CC2)cc1)c1ccco1	.	.	8	.	.	.
C[C@@H]1CN([C@H](C)CO)C(=O)c2cccc(NC(=O)c3ccc(-c4nccs4)cc3)c2O[C@H]1CN(C)C(=O)Nc1ccc(C(F)(F)F)cc1	-5	0	-9	-13	0	6
CCN(CC)CCN(C(=O)c1ccc2c(c1)OCCO2)c1nc2c(Cl)cccc2s1	-22*	-1	10	-28	11	-5
Cc1ccc(NC(=S)Nc2cc(-c3ccccc3)[nH]n2)cc1Cl	-20*	12	5	0	2	-5
